According to ChEMBL document CHEMBL1127308, “Inhibition of human neutrophil elastase with peptidyl electrophilic ketones. 2. Orally active PG-Val-Pro-Val pentafluoroethyl ketones” (J Med Chem, 1994):
Calls of active or inactive are those of the source. No cut-off for these calls is given here.

Experiments:
Rattus norvegicus [1] = assay: In vivo inhibitory activity against HNE-induced pulmonary hemorrhage was determined in rats after oral administration of 25 mg/kg; format: functional
Summary of the method: (§1)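 Rats were dosed orally 45 min before intratracheal instillation of 100 μg HNE. After 1 h, lungs were lavaged with saline, and BAL hemoglobin was measured spectrophotometrically (536–546 nm) against a Hgb standard curve. Percent inhibition was calculated versus vehicle-treated controls, 5–10 rats per group, as mean ± SEM, with one-way ANOVA and Dunnett's test (p ≤ 0.05).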

Neutrophil elastase [2] = target: T1, Neutrophil elastase (Homo sapiens, UniProt P08246); assay: In vitro inhibitory activity against human neutrophil elastase was determined at a dose of 25 mg/kg; format: organism-based; parameters: dose 25 mg/kg
T1 sequence (P08246 whole entry): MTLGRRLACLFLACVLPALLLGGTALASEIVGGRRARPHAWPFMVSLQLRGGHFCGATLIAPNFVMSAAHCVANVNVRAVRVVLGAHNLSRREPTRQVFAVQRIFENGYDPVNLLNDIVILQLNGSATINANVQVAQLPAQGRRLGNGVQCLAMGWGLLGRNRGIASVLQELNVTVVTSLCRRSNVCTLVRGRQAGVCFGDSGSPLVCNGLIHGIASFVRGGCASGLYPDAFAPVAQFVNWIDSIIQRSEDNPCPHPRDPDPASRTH

Cricetinae gen. sp. = assay: In vivo inhibitory activity against HNE-induced pulmonary hemorrhage was determined in hamsters after oral administration of 25 mg/kg; format: functional
Summary of the method: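 Hamsters were dosed orally 30 min (one case 15 min) before intratracheal instillation of 20 or 10 μg HNE. After 1 h, lungs were lavaged with saline, and BAL hemoglobin was read at 536–546 nm against a Hgb standard curve. Inhibition was calculated versus vehicle controls, 6–19 hamsters per group, as mean ± SEM, with ANOVA and Dunnett's test (p ≤ 0.05).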

Neutrophil elastase [3] = target: T1, Neutrophil elastase; assay: In vitro inhibitory activity against human neutrophil elastase
Summary of the method: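 HNE was partially purified from human purulent sputum and assayed with MeO-Suc-Ala-Ala-Pro-Val-p-nitroanilide; the assay contained 10% v/v DMSO. Ki was found either from a double-reciprocal plot (four substrate × three inhibitor concentrations) or, assuming competitive inhibition, from three inhibitor concentrations at 0.2 mM substrate (≈Km) using v0/vi = 1 + [I]/Ki,app and Ki = Ki,app/(1 + [S]/Km). Inhibitor was 5–100-fold over enzyme, with no hydration correction.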

Rattus norvegicus [4] = assay: In vivo inhibitory activity against HNE-induced pulmonary hemorrhage was determined in rats after oral administration of 50 mg/kg; format: functional; summary of the method: as §1
[5] = Inhibition of HNE-induced pulmonary hemorrhage when the compound was administered before 30 or 45 min at the dose of 50 mg/kg; orally active; format: functional, organism-based; parameters: dose 50 mg/kg
[6] = Inhibition of HNE-induced pulmonary hemorrhage when the compound was administered before 30 or 45 min at the dose of 50 mg/kg; not orally active; format: functional, organism-based; parameters: dose 50 mg/kg
Neutrophil elastase [7] = target: T1, Neutrophil elastase; assay: In vitro inhibitory activity against human neutrophil elastase was determined at a dose of 45 mg/kg; format: organism-based; parameters: dose 45 mg/kg
Rattus norvegicus [8] = assay: In vivo inhibitory activity against HNE-induced pulmonary hemorrhage was determined in rats after oral administration of 45 mg/kg; format: functional; summary of the method: as §1
Cathepsin B (Bos taurus) = Cathepsin B (Bos taurus) (UniProt P07688); assay: Tested for the ability to inhibit bovine liver cathepsin B at 0.5 mM
[9] = Half life determined from epimerization data at 37 degree C in human blood serum 2; format: ADME, organism-based, Plasma
Summary of the method: (§2)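 The L-L-L or L-L-D diastereomer was held at 37 °C in human blood serum (three individual donors) or human plasma, with a sealed D2O capillary inserted into the NMR tube for lock. Epimerization was followed by 19F NMR spectra, and the half-life was taken from these spectra.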

[10] = target: T2, Neprilysin (Rattus norvegicus) (UniProt P07861); assay: Tested for the ability to inhibit rat kidney enkephalinase at 0.5 mM
T2 sequence (whole entry): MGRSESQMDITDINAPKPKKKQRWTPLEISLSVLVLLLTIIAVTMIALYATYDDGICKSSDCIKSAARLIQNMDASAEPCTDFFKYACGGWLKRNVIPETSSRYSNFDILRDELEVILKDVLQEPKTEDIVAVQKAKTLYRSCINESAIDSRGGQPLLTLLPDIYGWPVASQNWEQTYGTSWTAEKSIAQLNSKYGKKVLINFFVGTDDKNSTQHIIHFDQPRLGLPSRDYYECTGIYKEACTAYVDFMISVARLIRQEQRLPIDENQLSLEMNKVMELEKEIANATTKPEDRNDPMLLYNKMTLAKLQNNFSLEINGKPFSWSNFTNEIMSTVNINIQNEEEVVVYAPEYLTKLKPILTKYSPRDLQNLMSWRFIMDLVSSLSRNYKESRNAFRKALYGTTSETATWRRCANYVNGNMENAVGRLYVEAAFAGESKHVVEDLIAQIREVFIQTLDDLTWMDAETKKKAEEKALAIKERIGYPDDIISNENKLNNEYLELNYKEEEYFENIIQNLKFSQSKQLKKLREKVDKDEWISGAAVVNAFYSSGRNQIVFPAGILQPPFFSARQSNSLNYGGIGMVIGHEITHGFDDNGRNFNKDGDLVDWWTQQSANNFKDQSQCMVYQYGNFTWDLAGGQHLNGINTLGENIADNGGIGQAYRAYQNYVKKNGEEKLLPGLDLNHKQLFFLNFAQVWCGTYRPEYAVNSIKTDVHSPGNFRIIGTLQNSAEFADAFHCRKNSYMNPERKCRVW

[11] = Half life determined from epimerization data at 37 degree C in human blood plasma; format: ADME, organism-based; summary of the method: as §2
[12] = Half life determined from epimerization data at 37 degree C in human blood serum 3; format: ADME, organism-based, Plasma; summary of the method: as §2
[13] = Half life determined from epimerization data at 25 degree C in Tween 20 (81 mM); details: Tween 20 solution (81 mM)
Pepsin A (Sus scrofa) = Pepsin A (Sus scrofa) (UniProt P00791); assay: Tested for the ability to inhibit pepsin at 0.2 mM
[14] = target: T3, Cathepsin G (Homo sapiens) (UniProt P08311); assay: Tested for the ability to inhibit human neutrophil cathepsin G at 0.5 mM
T3 sequence (whole entry): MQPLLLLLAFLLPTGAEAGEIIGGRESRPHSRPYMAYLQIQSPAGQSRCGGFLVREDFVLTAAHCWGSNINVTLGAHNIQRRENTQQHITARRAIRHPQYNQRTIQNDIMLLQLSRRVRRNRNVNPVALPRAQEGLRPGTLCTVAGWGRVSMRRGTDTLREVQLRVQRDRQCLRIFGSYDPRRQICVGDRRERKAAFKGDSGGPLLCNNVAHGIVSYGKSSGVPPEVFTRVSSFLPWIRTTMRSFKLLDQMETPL

Neutrophil elastase [15] = target: T1, Neutrophil elastase; assay: In vitro inhibitory activity against human neutrophil elastase […]; parameters: dose 50 mg/kg
Prothrombin (Bos taurus) = Prothrombin (Bos taurus) (UniProt P00735); assay: Tested for the ability to inhibit bovine thrombin at 0.5 mM
[16] = Half life determined from epimerization data at 25 degree C in buffered saline
[17] = Inhibition of HNE-induced pulmonary hemorrhage when the compound was administered before 30 or 45 min at the dose of 50 mg/kg; Not orally active; format: functional, organism-based; parameters: dose 50 mg/kg
Neutrophil elastase [18] = target: T1, Neutrophil elastase; assay: In vitro inhibitory activity against human neutrophil elastase was determined at a dose of 100 mg/kg; format: organism-based; parameters: dose 100 mg/kg
Rattus norvegicus [19] = assay: In vivo inhibitory activity against HNE-induced pulmonary hemorrhage was determined in rats after oral administration of 100 mg/kg; format: functional; summary of the method: as §1

Sequence of Pepsin A (Sus scrofa) (P00791 60-385 limits assumed): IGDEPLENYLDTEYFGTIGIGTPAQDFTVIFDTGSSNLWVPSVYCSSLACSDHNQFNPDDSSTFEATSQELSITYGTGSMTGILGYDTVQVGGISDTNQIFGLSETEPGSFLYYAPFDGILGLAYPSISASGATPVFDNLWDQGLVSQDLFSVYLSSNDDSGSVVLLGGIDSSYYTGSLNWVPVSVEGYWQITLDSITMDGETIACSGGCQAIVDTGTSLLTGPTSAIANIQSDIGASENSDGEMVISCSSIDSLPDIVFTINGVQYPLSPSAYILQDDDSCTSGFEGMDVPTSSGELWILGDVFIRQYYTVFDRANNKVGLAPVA

| SMILES | inhibition in vivo at 25 mg/kg (Cricetinae gen. sp.) | inhibition in vivo at 50 mg/kg (Rattus norvegicus [4]) | Oral activity [5] | Ki (Neutrophil elastase [15]) | Oral activity [17] | other results |
| --- | --- | --- | --- | --- | --- | --- |
| CC(C)C(NC(=O)[C@@H]1CCCN1C(=O)[C@@H](NC(=O)CC(=O)N1CCOCC1)C(C)C)C(=O)C(F)(F)C(F)(F)F (some centres undefined) | – | – | – | – | – | inhibition in vivo at 25 mg/kg (Rattus norvegicus [1]): 41%; Ki (Neutrophil elastase [2]): 70 nM |
| CC(C)C(NC(=O)[C@@H]1CCCN1C(=O)[C@@H](NC(=O)c1ccc(C(=O)N2CCOCC2)nc1)C(C)C)C(=O)C(F)(F)C(F)(F)F (some centres undefined) | 61% | – | – | – | – | – |
| CC(C)[C@H](NC(=O)N(C)C)C(=O)N1CCC[C@H]1C(=O)N[C@H](C(=O)C(F)(F)C(F)(F)F)C(C)C | – | 70% | Active | – | – | Ki (Neutrophil elastase [3]): 261 nM |
| CC(C)[C@H](NC(=O)c1ccco1)C(=O)N1CCC[C@H]1C(=O)N[C@H](C(=O)C(F)(F)C(F)(F)F)C(C)C | – | – | – | – | – | Oral activity [6]: inactive; Ki (Neutrophil elastase [7]): 190 nM; inhibition in vivo at 45 mg/kg (Rattus norvegicus [8]): 44% |
| CC(C)C(NC(=O)[C@@H]1CCCN1C(=O)[C@@H](NC(=O)c1ccc(C(=O)N2CCOCC2)cc1)C(C)C)C(=O)C(F)(F)C(F)(F)F (some centres undefined) | 74% | 69% | Active | 25 nM | – | inhibition (Cathepsin B (Bos taurus)): < 5%; half-life [9]: 30 min; inhibition [10]: < 5%; half-life [11]: 30 min; half-life [12]: 30 min; half-life [13]: 70 min; inhibition (Pepsin A (Sus scrofa)): 40%; inhibition [14]: 15%; inhibition (Prothrombin (Bos taurus)): < 5%; half-life [16]: > 200 h |
| CC(C)C(NC(=O)[C@@H]1CCCN1C(=O)[C@@H](NC(=O)c1ccc(C(=O)NS(=O)(=O)c2ccc(Cl)cc2)cc1)C(C)C)C(=O)C(F)(F)C(F)(F)F (some centres undefined) | – | – | – | – | inactive | Ki (Neutrophil elastase [18]): 7 nM; inhibition in vivo at 100 mg/kg (Rattus norvegicus [19]): -30% |
| CC(C)C(NC(=O)[C@@H]1CCCN1C(=O)[C@@H](NC(=O)C1CCOCC1)C(C)C)C(=O)C(F)(F)C(F)(F)F (some centres undefined) | – | 71% | Active | 59 nM | – | – |
| CC(C)C(NC(=O)[C@@H]1CCCN1C(=O)[C@@H](NC(=O)c1ccc(NC(=O)N2CCOCC2)cc1)C(C)C)C(=O)C(F)(F)C(F)(F)F (some centres undefined) | – | 26% | – | 43 nM | inactive | – |
| CC(C)C(NC(=O)[C@@H]1CCCN1C(=O)[C@@H](NC(=O)CCc1cccnc1)C(C)C)C(=O)C(F)(F)C(F)(F)F (some centres undefined) | 67% | – | Active | – | – | – |
| CC(C)C(NC(=O)[C@@H]1CCCN1C(=O)[C@@H](NC(=O)c1ccc(C(=O)O)cc1)C(C)C)C(=O)C(F)(F)C(F)(F)F (some centres undefined) | -3% | – | – | – | inactive | – |
| CC(C)[C@H](NC(=O)CN1CCOCC1)C(=O)N1CCC[C@H]1C(=O)N[C@H](C(=O)C(F)(F)C(F)(F)F)C(C)C | – | 77% | Active | 60 nM | – | – |
| CC(C)C(NC(=O)[C@@H]1CCCN1C(=O)[C@@H](NC(=O)C(C(=O)N1CCOCC1)C(C)C)C(C)C)C(=O)C(F)(F)C(F)(F)F (some centres undefined) | 70% | – | Active | – | – | – |
| CC(C)C(NC(=O)[C@@H]1CCCN1C(=O)[C@@H](NC(=O)c1ccc(C(=O)N2CCN(C(=O)N3CCOCC3)CC2)cc1)C(C)C)C(=O)C(F)(F)C(F)(F)F (some centres undefined) | 31% | – | – | – | inactive | – |
| CC(C)C(NC(=O)[C@@H]1CCCN1C(=O)[C@@H](NC(=O)N1CCOCC1)C(C)C)C(=O)C(F)(F)C(F)(F)F (some centres undefined) | 69% | 69% | Active | 170 nM | – | – |
| CC(C)C(NC(=O)[C@@H]1CCCN1C(=O)[C@@H](NC(=O)c1ccc(S(=O)(=O)N2CCOCC2)cc1)C(C)C)C(=O)C(F)(F)C(F)(F)F (some centres undefined) | 30% | – | – | – | inactive | – |
